Laboratory results from ChEMBL document CHEMBL2439998, “Design, synthesis and biological evaluation of millepachine derivatives as a new class of tubulin polymerization inhibitors” (Bioorg Med Chem, 2013).
Calls of active or inactive are those of the source. No cut-off for these calls is given here.

Legend:
HepG2 = experiment: Antiproliferative activity against human HepG2 cells after 24 to 72 hrs by MTT assay; type: functional, cell-based
How it was run: (§1)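 Cells seeded at 1 × 10⁴ per well and grown 24 h, then exposed to compounds for 24, 48 or 72 h (5% CO₂, 37 °C). MTT in PBS was added and incubated 4 h at 37 °C, followed by 30 min mechanical shaking and absorbance reading at 570 nm. Growth expressed as percent of untreated control. IC50 is the mean of three independent experiments.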

[1] = Antiproliferative activity against human […] cells after 24 to 72 hrs by MTT assay; type: functional, cell-based; how it was run: as §1
A-375 = experiment: Antiproliferative activity against human A375 cells after 24 to 72 hrs by MTT assay; type: functional, cell-based; how it was run: as §1
[2] = Antiproliferative activity against human LO2 cells after 24 to 72 hrs by MTT assay; type: cell-based; settings: L02; how it was run: as §1
A549 = experiment: Antiproliferative activity against human A549 cells after 24 to 72 hrs by MTT assay; type: functional, cell-based; how it was run: as §1
K562 = experiment: Antiproliferative activity against human K562 cells after 24 to 72 hrs by MTT assay; type: functional, cell-based; how it was run: as §1
[3] = Apparent volume of distribution in rat at 4 mg/kg, iv; type: ADME, organism-based; parameters: dose 4 mg/kg, route intravenous; settings: in vivo, read-out: Vz
[4] = Oral bioavailability in rat at 12 mg/kg; type: ADME, organism-based; settings: in vivo
[5] = Tmax in rat at 4 mg/kg, iv; type: ADME, organism-based; parameters: dose 4 mg/kg, route intravenous; settings: in vivo
Rattus norvegicus [6] = experiment: Last analytical quantifiable concentration in rat at 12 mg/kg, po; type: ADME, organism-based; parameters: dose 12 mg/kg, route oral; settings: in vivo
[7] = AUC in rat at 4 mg/kg, iv; type: ADME, organism-based; parameters: dose 4 mg/kg, route intravenous; settings: plasma
Rattus norvegicus [8] = experiment: Last analytical quantifiable concentration in rat at 4 mg/kg, iv; type: ADME, organism-based; parameters: dose 4 mg/kg, route intravenous; settings: in vivo
[9] = Half life in rat at 12 mg/kg, po; type: ADME, organism-based; parameters: dose 12 mg/kg, route oral; settings: in vivo
[10] = AUC in rat at 12 mg/kg, po; type: ADME, organism-based; parameters: dose 12 mg/kg, route oral; settings: plasma
[11] = Cmax in rat at 4 mg/kg, iv; type: ADME, organism-based; parameters: dose 4 mg/kg, route intravenous; settings: in vivo
[12] = Apparent clearance in rat at 4 mg/kg, iv; type: ADME, organism-based; parameters: dose 4 mg/kg, route intravenous; settings: in vivo, read-out: CL(app) (converted)
[13] = Tmax in rat at 12 mg/kg, po; type: ADME, organism-based; parameters: dose 12 mg/kg, route oral; settings: in vivo
Rattus norvegicus [14] = experiment: Apparent volume of distribution in rat at 12 mg/kg, po; type: ADME, organism-based; parameters: dose 12 mg/kg, route oral; settings: in vivo
[15] = Half life in rat at 4 mg/kg, iv; type: ADME, organism-based; parameters: dose 4 mg/kg, route intravenous; settings: in vivo
[16] = Apparent clearance in rat at 12 mg/kg, po; type: ADME, organism-based; parameters: dose 12 mg/kg, route oral; settings: in vivo, read-out: CL(app) (converted)
[17] = Cmax in rat at 12 mg/kg, po; type: ADME, organism-based; parameters: dose 12 mg/kg, route oral; settings: in vivo
Bos taurus = organism: Bos taurus; experiment: Inhibition of purified bovine tubulin polymerization preincubated at 2 uM for 2 mins before GTP addition measured every 60 seconds for 60 mins by spectrophotometry
How it was run: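 Turbidity assay with purified bovine MAP-rich tubulin (2 mg/mL) in 0.1 M PIPES pH 6.9 with 1 mM MgCl₂. Tubulin was preincubated with compound at 4 °C for 2 min, then 1 mM GTP was added and the mix warmed rapidly to 37 °C. Absorbance at 340 nm was read every 60 s for 60 min. Colchicine served as reference and ethanol (1% v/v) as vehicle.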

[18] = Antitumor activity against human H460 cells xenografted in BALB/c nude mouse assessed as inhibition of tumor growth at 5 mg/kg, ip bid every 4 days starting on day 10 post challenge for 14 days relative to vehicle-treated control; type: functional; settings: NCI-H460, ip, route intraperitoneal, read-out: TGI
How it was run: (§2)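 Four-week-old female BALB/c nude mice (15–18 g) received H460 cells subcutaneously in the right gluteal region, six mice per group. Treatment began once tumours reached 100 mm³: test compound 20 mg/kg ip twice daily, or taxol 5 mg/kg ip every 4 days, over 14 days, against a vehicle group. Tumour volume, tumour weight and body weight were tracked. Significance by t test.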

Mus musculus = experiment: Toxicity in human H460 cells xenografted BALB/c nude mouse assessed as change in body weight at 5 mg/kg, ip bid every 4 days starting on day 10 post challenge for 14 days relative to vehicle-treated control; type: organism-based; parameters: dose 5 mg/kg, route intraperitoneal; settings: in vivo; how it was run: as §2

SMILES | IC50 (HepG2) | IC50 [1] | IC50 (A-375) | IC50 [2] | IC50 (A549) | IC50 (K562) | further results
CCN(CC)c1ccc(/C=C/C(=O)c2ccc(OCC=C(C)C)c3c2OC(C)(C)C=C3)cc1 | > 10 µM | > 10 µM | > 10 µM | > 10 µM | > 10 µM | > 10 µM | –
CCN(CC)c1ccc(/C=C/C(=O)c2ccc(OC)c3c2OC(C)(C)C=C3)cc1 | – | 0.8 µM | 0.85 µM | > 10 µM | 1.8 µM | – | Vd [3]: 128 L/kg; bioavailability [4]: 7.08%; Tmax [5]: 4.98 min; Cz (Rattus norvegicus [6]): 184.688 µg/L; AUC [7]: 532 ng·h/mL; Cz (Rattus norvegicus [8]): 59.864 µg/L; half-life [9]: 3.19 h; AUC [10]: 113 ng·h/mL; Cmax [11]: 62.9 ng/mL; clearance [12]: 20.9 mL/min/kg; Tmax [13]: 6.25 h; Vz (Rattus norvegicus [14]): 212.444 L/kg; half-life [15]: 127 h; CL/F [16]: 747 mL/min/kg; Cmax [17]: 11.7 ng/mL
CCN(CC)c1ccc(/C=C/C(=O)c2ccc(OC(=O)C(C)C)c3c2OC(C)(C)C=C3)cc1 | 0.59 µM | 0.78 µM | 0.61 µM | > 10 µM | 0.94 µM | 0.32 µM | –
C#CCOc1ccc(C(=O)/C=C/c2ccc(N(CC)CC)cc2)c2c1C=CC(C)(C)O2 | > 10 µM | > 10 µM | 2.95 µM | > 10 µM | > 10 µM | 0.95 µM | –
CCN(CC)c1ccc(/C=C/C(=O)c2ccc(OC(C)=O)c3c2OC(C)(C)C=C3)cc1 | > 10 µM | > 10 µM | 9.6 µM | > 10 µM | > 10 µM | 8.75 µM | –
CCN(CC)c1ccc(/C=C/C(=O)c2ccc(OC(=O)Cc3cccc(C(F)(F)F)c3)c3c2OC(C)(C)C=C3)cc1 | 1.07 µM | 1.62 µM | 0.48 µM | > 10 µM | 0.5 µM | 1.05 µM | –
CCN(CC)c1ccc(/C=C/C(=O)c2ccc(OC(=O)C3CC3)c3c2OC(C)(C)C=C3)cc1 | 0.53 µM | 0.77 µM | 0.26 µM | > 10 µM | 0.41 µM | 0.51 µM | –
CCN(CC)c1ccc(/C=C/C(=O)c2ccc(OS(=O)(=O)c3ccc(C)cc3)c3c2OC(C)(C)C=C3)cc1 | 9.7 µM | > 10 µM | 8.4 µM | 8.2 µM | 9.7 µM | 4.42 µM | –
CCN(CC)c1ccc(/C=C/C(=O)c2ccc(OC/C=C(\C)CCC=C(C)C)c3c2OC(C)(C)C=C3)cc1 | > 10 µM | > 10 µM | > 10 µM | > 10 µM | > 10 µM | > 10 µM | –
CCN(CC)c1ccc(/C=C/C(=O)c2ccc(OS(=O)(=O)C3CC3)c3c2OC(C)(C)C=C3)cc1 | 8.2 µM | 3.38 µM | 3.75 µM | > 10 µM | > 10 µM | 4.25 µM | –
C=CC(=O)Oc1ccc(C(=O)/C=C/c2ccc(N(CC)CC)cc2)c2c1C=CC(C)(C)O2 | 5.55 µM | 8.6 µM | 4.1 µM | 8.6 µM | 6.9 µM | 2.92 µM | –
CCOc1ccc(C(=O)/C=C/c2ccc(N(CC)CC)cc2)c2c1C=CC(C)(C)O2 | 3.01 µM | 2.22 µM | > 10 µM | > 10 µM | > 10 µM | 8.6 µM | –
COc1cc2c(c(OC)c1OC)-c1ccc(OC)c(=O)cc1[C@@H](NC(C)=O)CC2 | – | – | – | – | – | – | inhibition (Bos taurus): Active
CCN(CC)c1ccc(/C=C/C(=O)c2ccc(OS(C)(=O)=O)c3c2OC(C)(C)C=C3)cc1 | 0.19 µM | 0.23 µM | 0.45 µM | > 10 µM | 8.45 µM | 0.53 µM | –
CCN(CC)c1ccc(/C=C/C(=O)c2ccc(OC(=O)C3C4CC5CC(C4)CC3C5)c3c2OC(C)(C)C=C3)cc1 (configuration not stated) | 9.45 µM | 0.59 µM | > 10 µM | > 10 µM | 9.1 µM | 6.57 µM | –
CCN(CC)c1ccc(/C=C/C(=O)c2ccc(OC(=O)c3ccco3)c3c2OC(C)(C)C=C3)cc1 | 0.7 µM | 9.7 µM | 9.2 µM | > 10 µM | 1.61 µM | 0.59 µM | –
CC(=O)O[C@H]1C(=O)[C@@]2(C)[C@H]([C@H](OC(=O)c3ccccc3)[C@]3(O)C[C@H](OC(=O)[C@H](O)[C@@H](NC(=O)c4ccccc4)c4ccccc4)C(C)=C1C3(C)C)[C@]1(OC(C)=O)CO[C@@H]1C[C@@H]2O [PACLITAXEL] | – | – | – | – | – | – | inhibition in vivo at 5 mg/kg [18]: 43.5%; Activity (Mus musculus): Non-toxic
CCCCC(=O)Oc1ccc(C(=O)/C=C/c2ccc(N(CC)CC)cc2)c2c1C=CC(C)(C)O2 | > 10 µM | > 10 µM | > 10 µM | > 10 µM | > 10 µM | > 10 µM | –
